Source: PMC6587324 (ChemistryOpen, 2019)
Read-outs that look alike come from different tables or passages of the source.

Legend:
integrin α5β1 [1] = target: T1, integrin α5β1 (Homo sapiens, UniProt P05556+P08648); settings: read-out: α5β1 IC50; cited from earlier work
integrin α5β1 [2] = target: T1, integrin α5β1; experiment: Integrin α5β1 binding assay
human integrin αvβ3 = human integrin αvβ3 (Homo sapiens, UniProt P05106+P06756); assay type: binding; settings: SD
How it was run: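 Immobilized isolated human αvβ3 integrin incubated with biotinylated vitronectin (1 μg mL−1) plus test compound over 10−5–10−12 M. Bound biotinylated vitronectin measured. IC50 taken as the concentration giving 50 % inhibition of vitronectin binding, calculated from the concentration-response data. Values are mean ± standard deviation of duplicate measurements.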

| SMILES | IC50 (human integrin αvβ3) [nM] | also measured |
| --- | --- | --- |
| N=C(N)NCCC[C@@H]1NC(=O)C[C@H]2NC(=O)[C@H](CNC(=O)[C@H](CC(=O)O)NC(=O)CNC1=O)N(Cc1ccccc1)C2=O [compound 1, cyclo[DKP‐RGD]] | – | IC50 (integrin α5β1 [1]): 532 nM |
| N=C(N)NCCC[C@@H]1NC(=O)CNC(=O)C[C@@H](C(=O)O)NC(=O)C[C@H]2NC(=O)[C@H](CNC1=O)N(Cc1ccccc1)C2=O [compound 3, cyclo[DKP‐isoDGR]] | – | IC50 (integrin α5β1 [2]): 1070 nM |
| COc1ccc(C[C@H]2NC(=O)/C=C/C[C@@H]([C@H](C)[C@@H](OC(=O)CNC(=O)OCc3ccc(NC(=O)[C@H](C)NC(=O)[C@@H](NC(=O)CCc4cn(CCOCCOCCOCCOCC(=O)NCc5ccc(CN6C(=O)[C@H]7CC(=O)N[C@@H](CCCNC(=N)N)C(=O)NCC(=O)N[C@@H](CC(=O)O)C(=O)NC[C@H]6C(=O)N7)cc5)nn4)C(C)C)cc3)[C@@H](Cl)c3ccccc3)OC(=O)[C@H](CC(C)C)OC(=O)C(C)(C)CNC2=O)cc1Cl [compound 10, cyclo[DKP‐RGD]‐PEG4‐Val−Ala‐PABC‐Cry‐55gly] | 7.2 ± 1.5 | – |
| COc1ccc(C[C@H]2NC(=O)/C=C/C[C@@H]([C@H](C)[C@@H](OC(=O)CNC(=O)OCc3ccc(NC(=O)[C@H](C)NC(=O)[C@@H](NC(=O)CCc4cn(CCOCCOCCOCCOCC(=O)NCc5ccc(CN6C(=O)[C@H]7CC(=O)N[C@H](C(=O)O)CC(=O)NCC(=O)N[C@@H](CCCNC(=N)N)C(=O)NC[C@H]6C(=O)N7)cc5)nn4)C(C)C)cc3)[C@@H](Cl)c3ccccc3)OC(=O)[C@H](CC(C)C)OC(=O)C(C)(C)CNC2=O)cc1Cl [compound 11, cyclo[DKP‐isoDGR]‐PEG4‐Val−Ala‐PABC‐Cry‐55gly] | 5.5 ± 2.8 | – |
| COc1ccc(C[C@H]2NC(=O)/C=C/C[C@@H]([C@H](C)[C@@H](OC(=O)CNC(=O)CCc3cn(CCOCCOCCOCCOCC(=O)NCc4ccc(CN5C(=O)[C@H]6CC(=O)N[C@@H](CCCNC(=N)N)C(=O)NCC(=O)N[C@@H](CC(=O)O)C(=O)NC[C@H]5C(=O)N6)cc4)nn3)[C@@H](Cl)c3ccccc3)OC(=O)[C@H](CC(C)C)OC(=O)C(C)(C)CNC2=O)cc1Cl [compound 13, cyclo[DKP‐RGD]‐PEG4‐uncl‐Cry‐55gly] | 24.1 ± 1 | – |
| COc1ccc(C[C@H]2NC(=O)/C=C/C[C@@H]([C@H](C)[C@@H](OC(=O)CNC(=O)CCc3cn(CCOCCOCCOCCOCC(=O)NCc4ccc(CN5C(=O)[C@H]6CC(=O)N[C@H](C(=O)O)CC(=O)NCC(=O)N[C@@H](CCCNC(=N)N)C(=O)NC[C@H]5C(=O)N6)cc4)nn3)[C@@H](Cl)c3ccccc3)OC(=O)[C@H](CC(C)C)OC(=O)C(C)(C)CNC2=O)cc1Cl [compound 14, cyclo[DKP‐isoDGR]‐PEG4‐uncl‐Cry‐55gly] | 10.2 ± 0.4 | – |
